Legend:
[1] = system: Mus musculus; experiment: Percent increase in mean life span when 0.2 mg/kg vincristine was administered ip once daily on days 1-7, in mice infected with leukemia P388/VCR; type: functional; design: concentration or dose not given beside the values; details: route intraperitoneal
Procedure, shortened: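 CDF1 mice bearing ip P388/VCR (1 × 10^6 cells) received 0.2 mg/kg vincristine ip once daily on days 1–7. Mean survival to 30 days was expressed as % increase in life span relative to placebo control.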

[2] = Partition coefficient (logP); type: physicochemical; details: octanol/water
[3] = system: Mus musculus; experiment: Percent increase in mean life span relative to treatment with an equivalent dose of vincristine alone at 25 mg/kg in mice with vincristine-resistantmurine leukemia P388/VCR cells; type: functional
Procedure, shortened: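 CDF1 mice were implanted ip with 1 × 10^6 P388/VCR cells. Agent and 0.2 mg/kg vincristine were given simultaneously ip once daily, days 1–7. Mean survival over up to 30 days was compared with vincristine alone at an equivalent dose, giving % increase in life span. Student t-test was applied to mean survival time.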

[4] = system: S1B1-20; experiment: In vitro concentration required to inhibit tumor activity on subclone of human colon carcinoma cells (S1-B1-20) resistant to bisantrene; type: functional, cell-based; details: Homo sapiens, S1B1-20
Procedure, shortened: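 S1-B1-20 cells (S1 clone of LS 174 T, selected in bisantrene over 12–16 weeks) plated at 20 000 cells/well with or without 20 μM bisantrene, plus test agent 0.1–80 μM from DMSO stock (final DMSO ≤0.1%). 3 days, 37 °C, 7% CO2. Survival by sulforhodamine B at 540 nm. IC50 from best-fit curve of difference score (survival alone minus survival with bisantrene) at 50; 2–4 sets of measurements.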

[5] = In vitro concentration at which 50% of human colon carcinoma cells (S1-B1-20) resistant to bisantrene have survived; type: ADME, cell-based, S1B1-20; details: S1-B1-20 human colon carcinoma cells resistant to bisantrene, read-out: LD50 (the source's name)
Procedure, shortened: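 S1-B1-20 cells (LS 174 T-derived S1 clone selected in bisantrene over 12–16 weeks), trypsinized, 20 000 cells/well. Test agent alone in DMSO (≤0.1% final), 0.1–80 µM, 3 days at 37 °C, 7% CO2. Survival by sulforhodamine B read at 540 nm versus untreated cells. Two to four measurement sets were made, and the value is the concentration giving 50% survival from a best-fit curve.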

[6] = system: Mus musculus; experiment: Percent increase in mean life span in mice infected with leukemia P388/VCR, at 25 mg/Kg dose; type: functional
Procedure, shortened: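 CDF1 mice (groups of 10–15) were implanted ip with 1 × 10^6 P388/VCR cells. Agent plus 0.2 mg/kg vincristine were given together ip once daily on days 1–7, starting 1 day post-implant, in cremophor/ethanol or propylene glycol/ethanol vehicle. Survival was recorded to 30 days. Result is the % increase in mean life span versus placebo control.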

[7] = system: Mus musculus; experiment: Percent tumor growth inhibition against human epidermoid carcinoma KB/8.5 implanted subcutaneously in mice at 100 mg/kg of compound along with 8 mg/kg (DOX ) was determined; type: functional
Procedure, shortened: (§1)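 Athymic nude mice bearing sc KB/8.5 tumors (8×10^6 cells, colchicine withdrawn for two passages), grouped at 100–300 mg tumor mass, 5–10 mice/group. Doxorubicin 8 mg/kg given once iv; reversal agent or placebo given sc 2 h before and 2 h after. Tumor mass on day 14 used for relative tumor growth versus doxorubicin alone; Student t-test on log RTG.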

[8] = system: Mus musculus; experiment: Relative tumor growth inhibition against human epidermoid carcinoma KB/8.5 implanted subcutaneously only in mice at 8 mg/kg (DOX); type: functional; details: route subcutaneous
Procedure, shortened: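 KB/8.5 cells grown in RPMI 1640 with 5% fetal calf serum plus colchicine (10 ng/mL), which was removed for two passages. 8 × 10^6 cells were then implanted sc in athymic nude mice. At 100-300 mg tumor mass, mice were grouped 5-10/group. Doxorubicin was given as a single iv dose (8 mg/kg). Tumor mass was measured on day 14, and relative growth was compared with saline control.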

[9] = system: Mus musculus; experiment: Percent tumor growth inhibition against human epidermoid carcinoma KB/8.5 implanted subcutaneously in mice at 200 mg/kg of compound along with 8 mg/kg (DOX ) was determined; type: functional; procedure, shortened: as §1

SMILES	ILS [1]	logP ([2]; read-out: logP)	ILS at 25 mg/kg [3]	IC50 [4]	CC50 [5]	ILS at 25 mg/kg [6]	TGI [7]	Relative tumor growth [8]	TGI [9]	logP [2]
COc1ccc(C(C#N)(CCCCCN2CCc3ccccc3C2)Sc2ccc(C)cc2)cc1OC (stereo unspecified)	14%	6.72	11%	2.56 µM	24.7 µM	27%				
COc1ccc(C(C#N)(CCCN2CCc3cc(O)c(O)cc3C2C)Sc2ccc(C)cc2)cc1OC (stereo unspecified)		4.92		4.7 µM						
COc1ccc(C(CCCCCN2CCc3cc(OC)c(OC)cc3C2)SCc2ccccc2)cc1OC (stereo unspecified)		6.63		1.98 µM	15.1 µM		68%	77		
COc1ccc(C(C#N)(CCCCCN2Cc3cc(OC)c(OCCCl)cc3C2)Sc2ccc(C)cc2)cc1OC (stereo unspecified)		6.14								
COc1ccc(C(CCCCCN2CCc3cc(OC)c(OC)cc3C2)SC2CCCCC2)cc1OC (stereo unspecified)		7.33		0.73 µM	16.1 µM		57%	67		
COc1cc2c(cc1OC)CN(CCCCCC(Sc1ccc(C)cc1)c1ccc3c(c1)OCO3)CC2 (stereo unspecified)		7.31		0.5 µM	15.9 µM			100	39%	
COc1ccc(C(CCCCCCN2CCc3cc(OC)c(OC)cc3C2)Sc2ccc(C)cc2)cc1O (stereo unspecified)		7.67		0.84 µM	13.1 µM			75	54%	
COc1cc2c(cc1O)CN(CCCCCC(C#N)(Sc1ccc(C)cc1)c1ccc(OC)c(OC)c1)C2 (stereo unspecified)		5.78								
COc1cc2c(cc1OC)CN(CCCCCC(Sc1ccc(C)cc1)c1ccc(OC(F)(F)F)cc1)CC2 (stereo unspecified)		8.44		2.07 µM	16.9 µM		51%	100		
COc1ccc(C(CCCN2CCc3cc(OC)c(OC)cc3C2)Sc2ccc(C)cc2)cc1OC (stereo unspecified)		6.36		1.23 µM	25.8 µM					
COc1ccc(CCN(C)CCCC(C#N)(c2ccc(OC)c(OC)c2)C(C)C)cc1OC (stereo unspecified) [VERAPAMIL]				17.3 µM						
COc1ccc(C(CCCCCN2CCc3cc4c(cc3C2)OCO4)Sc2ccc(C)cc2)cc1OC (stereo unspecified)		7.31			24.9 µM			100	57%	
CCC(CCCCCN1CCc2cc(OC)c(OC)cc2C1)(Sc1ccc(C)cc1)c1ccc(OC)c(OC)c1 (stereo unspecified)		8.34		1.23 µM	11.8 µM		72%	77		
COc1ccc(C(C#N)(CCCCCN2CCc3cc4c(cc3C2)OCO4)Sc2ccc(C)cc2)cc1OC (stereo unspecified)	24%	6.08	16%	3.09 µM	30 µM	38%				
COc1ccc(C(C#N)(CCCCN2CCc3cc(OC)c(OC)cc3C2)Sc2ccc(C)cc2)cc1OC.ClCCl (stereo unspecified)										5.65
COc1ccc(C(C#N)(CCCCCN2CCc3cc(OC)c(OCCCl)cc3C2)SC2CCCCC2)cc1OC (stereo unspecified)		6.87								
COc1ccc(C(C#N)(CCCCCN2Cc3cc(Cl)c(Cl)cc3C2)Sc2ccc(C)cc2)cc1OC (stereo unspecified)		7.4		10.5 µM				57	94%	
COc1cc2c(cc1O)CN(CCCCCC(C#N)(Sc1ccc(C)cc1)c1ccc(OC)c(OC)c1)CC2 (stereo unspecified)		5.9		3.11 µM	24.9 µM					
COc1ccc(C(C#N)(Cc2cccc(CN3CCc4cc(OC)c(OC)cc4C3)c2)Sc2ccc(C)cc2)cc1OC (stereo unspecified)		5.91		2.19 µM	23.3 µM					
COc1ccc(C(CCCCCN2CCc3cc(OC)c(OC)cc3C2)SC(C)(C)C)cc1OC (stereo unspecified)		6.54		3.58 µM	76.8 µM			67	53%	

— ChEMBL document CHEMBL1132241, “Novel multidrug resistance reversal agents” (J Med Chem, 1999)
